Source: ChEMBL document CHEMBL4732237, “Discovery of 4-alkoxy-2-aryl-6,7-dimethoxyquinolines as a new class of topoisomerase I inhibitors endowed with potent in vitro anticancer activity” (2021)

The compounds below were run on HCT-15 (assay: Growth inhibition of human HCT-15 cells incubated for 48 hrs by sulforhodamine B assay). Details: not given.
Type: functional
In short: (§1)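 NCI five-dose screen covering 0.01–100 µM, prepared as 10-fold or ½-log dilutions from DMSO stock. Cells in RPMI 1640 with 5% FBS were exposed for 48 h at 37 °C after 24 h preincubation. Adherent cells were fixed with TCA (final 10%) and suspension cells were settled before fixing. Stain was SRB, read at 515 nm. GI50 = 50% reduction in net protein increase versus control, with Tz taken at drug addition.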
`COc1cc2nc(-c3ccc(Cl)cc3)cc(OCCCN3CCCC3)c2cc1OC` showed a GI50 of 0.567 µM.
Compound `COc1cc2nc(-c3ccc(C(F)(F)F)cc3)cc(OCCCN3CCOCC3)c2cc1OC` has a GI50 of 0.52 µM.

These compounds were tested on SR (assay: Growth inhibition of human SR cells incubated for 48 hrs by sulforhodamine B assay). Details: not given.
Type: functional
In short: (§2)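 NCI five-dose screen (0.01–100 µM; five concentrations plus control). Cells grown in RPMI 1640/5% FBS/2 mM L-glutamine and preincubated 24 h, with time-zero plates TCA-fixed. Drug exposure 48 h at 37 °C, followed by SRB protein staining and reading at 515 nm. GI50 is the concentration at [(Ti-Tz)/(C-Tz)]×100 = 50.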
`COc1cc2nc(-c3ccc(Cl)cc3)cc(OCCCN3CCCC3)c2cc1OC` showed a GI50 of 0.251 µM.
`COc1cc2nc(-c3ccc(C(F)(F)F)cc3)cc(OCCCN3CCOCC3)c2cc1OC` showed a GI50 of 0.242 µM.

What follows are compounds tested on U-251 (assay: Growth inhibition of human U-251 cells at 10 uM incubated for 48 hrs by sulforhodamine B assay relative to control). Details: read-out: GI.
Type: functional
In short: (§3)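 NCI one-dose screen across a 59-line panel. Cells were grown in RPMI 1640 with 5% FBS and 2 mM L-glutamine, plated and pre-incubated 24 h, then exposed to drug for 48 h at 37 °C, 5% CO2. Adherent cells were fixed with cold TCA (10% final), stained with 0.4% SRB in 1% acetic acid and read at 515 nm. Result is percent growth relative to no-drug control and time-zero cell count.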
With `COc1cc2nc(-c3ccc(Cl)cc3)cc(OCCCN3CCCC3)c2cc1OC` the inhibition of growth at 10 µM was 62%.

These compounds were tested on SK-OV-3 (assay: Growth inhibition of human SK-OV-3 cells at 10 uM incubated for 48 hrs by sulforhodamine B assay relative to control). Details: read-out: GI.
Type: functional
In short: (§4)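 NCI one-dose screen. Cells grown in RPMI 1640 with 5% FBS and 2 mM L-glutamine, plated and incubated 24 h at 37 °C, 5% CO2. DMSO-dissolved drug added, then 48 h further incubation. Adherent cells fixed with cold TCA, suspension cells fixed after settling. Stained with 0.4% SRB, absorbance read at 515 nm. Reported as percent growth relative to no-drug control and time-zero cell number.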
`COc1cc2nc(-c3ccc(Cl)cc3)cc(OCCCN3CCCC3)c2cc1OC` showed an inhibition of growth at 10 µM of 62%.

What follows are compounds tested on MDA-MB-435 (assay: Growth inhibition of human MDA-MB-435 cells incubated for 48 hrs by sulforhodamine B assay). Details: not given.
Type: functional
In short: as §1
`COc1cc2nc(-c3ccc(Cl)cc3)cc(OCCCN3CCCC3)c2cc1OC` was tested, and the GI50 was 2.72 µM.
For `COc1cc2nc(-c3ccc(C(F)(F)F)cc3)cc(OCCCN3CCOCC3)c2cc1OC`, the GI50 was 1.2 µM.

The compounds below were run on IGROV-1 (assay: Growth inhibition of human IGROV-1 cells at 10 uM incubated for 48 hrs by sulforhodamine B assay relative to control). Details: read-out: GI.
Type: functional
In short: (§5)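 NCI-60 single-dose screen. Cells were grown in RPMI 1640 with 5% FBS and 2 mM L-glutamine and plated 24 h before drug addition. Compound was added at one concentration in DMSO-derived medium and incubated for 48 h at 37 °C in 5% CO2. Read-out was SRB protein stain at 515 nm. Result is percent growth versus the no-drug control and the time-zero cell count; values below 0 indicate lethality.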
`COc1cc2nc(-c3ccc(Cl)cc3)cc(OCCCN3CCCC3)c2cc1OC` was tested, and the inhibition of growth at 10 µM was 62%.

What follows are compounds tested on M14 (assay: Growth inhibition of human M14 cells at 10 uM incubated for 48 hrs by sulforhodamine B assay relative to control). Details: read-out: GI.
Type: functional
In short: as §5
Work on `COc1cc2nc(-c3ccc(Cl)cc3)cc(OCCCN3CCCC3)c2cc1OC` yielded an inhibition of growth at 10 µM of 62%.

The compounds below were run on MCF7 (assay: Growth inhibition of human MCF7 cells at 10 uM incubated for 48 hrs by sulforhodamine B assay relative to control). Details: read-out: GI.
Type: functional
In short: as §5
For `COc1cc2nc(-c3ccc(Cl)cc3)cc(OCCCN3CCCC3)c2cc1OC`, the inhibition of growth at 10 µM was 62%.

The compounds below were run against T1, DNA topoisomerase 1 (Homo sapiens) (UniProt P11387) (assay: Inhibition of recombinant human TOPO1 assessed as TOP1-DNA cleavage complexes at 1 uM using 3'-[32-P]-117 labeled bp DNA as substrate incubated for 30 mins by SDS-PAGE analysis relative to control). Details: not given.
T1 sequence (whole entry): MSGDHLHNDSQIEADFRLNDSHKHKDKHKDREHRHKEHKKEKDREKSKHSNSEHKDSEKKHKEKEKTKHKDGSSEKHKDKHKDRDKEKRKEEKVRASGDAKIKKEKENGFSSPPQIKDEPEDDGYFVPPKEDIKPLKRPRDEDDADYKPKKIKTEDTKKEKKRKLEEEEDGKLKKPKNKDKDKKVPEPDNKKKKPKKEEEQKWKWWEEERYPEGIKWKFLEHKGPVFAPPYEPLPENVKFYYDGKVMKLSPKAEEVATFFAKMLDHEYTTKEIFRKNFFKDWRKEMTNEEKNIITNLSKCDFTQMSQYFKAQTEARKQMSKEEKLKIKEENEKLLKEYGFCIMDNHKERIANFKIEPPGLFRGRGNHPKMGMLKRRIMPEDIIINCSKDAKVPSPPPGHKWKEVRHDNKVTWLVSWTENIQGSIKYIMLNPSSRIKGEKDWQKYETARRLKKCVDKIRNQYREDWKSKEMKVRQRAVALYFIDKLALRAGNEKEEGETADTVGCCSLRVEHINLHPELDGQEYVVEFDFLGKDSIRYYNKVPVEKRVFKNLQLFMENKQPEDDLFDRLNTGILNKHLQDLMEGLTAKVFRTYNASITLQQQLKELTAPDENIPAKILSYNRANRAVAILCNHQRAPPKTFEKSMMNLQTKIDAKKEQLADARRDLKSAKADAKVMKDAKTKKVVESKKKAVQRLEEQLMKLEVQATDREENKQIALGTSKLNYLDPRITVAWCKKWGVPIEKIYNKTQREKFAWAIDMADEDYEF
In the case of `COc1cc2nc(-c3ccc(Cl)cc3)cc(OCCCN3CCCC3)c2cc1OC`, the inhibition is reported as 20%.
Work on `COc1cc2nc(-c3ccc(C(F)(F)F)cc3)cc(OCCCN3CCOCC3)c2cc1OC` yielded an inhibition of 50%.

The compounds below were run on MDA-MB-231 (assay: Growth inhibition of human MDA-MB-231 cells at 10 uM incubated for 48 hrs by sulforhodamine B assay relative to control). Details: read-out: GI.
Type: functional
In short: as §5
`COc1cc2nc(-c3ccc(Cl)cc3)cc(OCCCN3CCCC3)c2cc1OC` showed an inhibition of growth at 10 µM of 62%.

The compounds below were run on COLO 205 (assay: Growth inhibition of human COLO 205 cells at 10 uM incubated for 48 hrs by sulforhodamine B assay relative to control). Details: read-out: GI.
Type: functional
In short: as §5
With `COc1cc2nc(-c3ccc(Cl)cc3)cc(OCCCN3CCCC3)c2cc1OC` the inhibition of growth at 10 µM was 62%.

These compounds were tested on MOLT-4 (assay: Growth inhibition of human MOLT-4 cells at 10 uM incubated for 48 hrs by sulforhodamine B assay relative to control). Details: read-out: GI.
Type: functional
In short: as §4
`COc1cc2nc(-c3ccc(Cl)cc3)cc(OCCCN3CCCC3)c2cc1OC` was tested, and the inhibition of growth at 10 µM was 62%.

What follows are compounds tested on SF-295 (assay: Growth inhibition of human SF-295 cells at 10 uM incubated for 48 hrs by sulforhodamine B assay relative to control). Details: read-out: GI.
Type: functional
In short: as §4
For `COc1cc2nc(-c3ccc(Cl)cc3)cc(OCCCN3CCCC3)c2cc1OC`, the inhibition of growth at 10 µM was 62%.

The compounds below were run on NCI-H226 (assay: Growth inhibition of human NCI-H226 cells at 10 uM incubated for 48 hrs by sulforhodamine B assay relative to control). Details: read-out: GI.
Type: functional
In short: as §4
Work on `COc1cc2nc(-c3ccc(Cl)cc3)cc(OCCCN3CCCC3)c2cc1OC` yielded an inhibition of growth at 10 µM of 62%.

The compounds below were run on NCI-H522 (assay: Growth inhibition of human NCI-H522 cells incubated for 48 hrs by sulforhodamine B assay). Details: not given.
Type: functional
In short: as §2
In the case of `COc1cc2nc(-c3ccc(Cl)cc3)cc(OCCCN3CCCC3)c2cc1OC`, the GI50 is reported as 2.36 µM.
For `COc1cc2nc(-c3ccc(C(F)(F)F)cc3)cc(OCCCN3CCOCC3)c2cc1OC`, the GI50 was 2.52 µM.

The compounds below were run on K562 (assay: Growth inhibition of human K562 cells incubated for 48 hrs by sulforhodamine B assay). Details: not given.
Type: functional
In short: as §1
`COc1cc2nc(-c3ccc(Cl)cc3)cc(OCCCN3CCCC3)c2cc1OC` gave a GI50 of 1.06 µM.
With `COc1cc2nc(-c3ccc(C(F)(F)F)cc3)cc(OCCCN3CCOCC3)c2cc1OC` the GI50 was 1.18 µM.

These compounds were tested on UO-31 (assay: Growth inhibition of human UO-31 cells at 10 uM incubated for 48 hrs by sulforhodamine B assay relative to control). Details: read-out: GI.
Type: functional
In short: as §3
With `COc1cc2nc(-c3ccc(Cl)cc3)cc(OCCCN3CCCC3)c2cc1OC` the inhibition of growth at 10 µM was 62%.

These compounds were tested on A498 (assay: Growth inhibition of human A498 cells at 10 uM incubated for 48 hrs by sulforhodamine B assay relative to control). Details: read-out: GI.
Type: functional
In short: as §3
`COc1cc2nc(-c3ccc(Cl)cc3)cc(OCCCN3CCCC3)c2cc1OC` showed an inhibition of growth at 10 µM of 62%.

What follows are compounds tested on HOP-62 (assay: Growth inhibition of human HOP-62 cells incubated for 48 hrs by sulforhodamine B assay). Details: not given.
Type: functional
In short: as §1
With `COc1cc2nc(-c3ccc(Cl)cc3)cc(OCCCN3CCCC3)c2cc1OC` the GI50 was 1.38 µM.
`COc1cc2nc(-c3ccc(C(F)(F)F)cc3)cc(OCCCN3CCOCC3)c2cc1OC` showed a GI50 of 1.67 µM.

Each compound was assayed on RXF 393 (assay: Growth inhibition of human RXF 393 cells at 10 uM incubated for 48 hrs by sulforhodamine B assay relative to control). Details: read-out: GI.
Type: functional
In short: as §4
In the case of `COc1cc2nc(-c3ccc(Cl)cc3)cc(OCCCN3CCCC3)c2cc1OC`, the inhibition of growth at 10 µM is reported as 62%.

The compounds below were run on NCI-H23 (assay: Growth inhibition of human NCI-H23 cells incubated for 48 hrs by sulforhodamine B assay). Details: not given.
Type: functional
In short: as §2
`COc1cc2nc(-c3ccc(Cl)cc3)cc(OCCCN3CCCC3)c2cc1OC` gave a GI50 of 2.45 µM.
`COc1cc2nc(-c3ccc(C(F)(F)F)cc3)cc(OCCCN3CCOCC3)c2cc1OC` showed a GI50 of 2.36 µM.

Each compound was assayed on SK-MEL-2 (assay: Growth inhibition of human SK-MEL-2 cells incubated for 48 hrs by sulforhodamine B assay). Details: not given.
Type: functional
In short: as §2
For `COc1cc2nc(-c3ccc(Cl)cc3)cc(OCCCN3CCCC3)c2cc1OC`, the GI50 was 2.16 µM.
`COc1cc2nc(-c3ccc(C(F)(F)F)cc3)cc(OCCCN3CCOCC3)c2cc1OC` showed a GI50 of 3.32 µM.

These compounds were tested on MCF7 (assay: Growth inhibition of human MCF7 cells incubated for 48 hrs by sulforhodamine B assay). Details: not given.
Type: functional
In short: as §1
With `COc1cc2nc(-c3ccc(Cl)cc3)cc(OCCCN3CCCC3)c2cc1OC` the GI50 was 1.33 µM.
`COc1cc2nc(-c3ccc(C(F)(F)F)cc3)cc(OCCCN3CCOCC3)c2cc1OC` showed a GI50 of 1.55 µM.
